Diaphorase act = activates diaphorase or chemically reduces, flagging diaphorase assay artifacts; Diaphorase/resazurin coupled assay, resorufin fluorescence, 16 min; hits give high values; 1 = vehicle wells, 0 = NADH-free wells; activation factor at 20 µM; actives 0.005% (n = 190,000); AID 1229;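 active = diaphorase activity raised at least twofold by the compound at 20 µM; inactive = activation factor below 2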
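Material: Purified diaphorase enzyme from Clostridium kluyveri | Buffer or medium: 50 mM HEPES pH 7.4 with 4.542 mM MgCl2, 0.005% Tween 20 | Times: 16 min enzyme reaction, ambient temperature | Signal: Red resorufin fluorescence at 544/590 nm excitation/emission | Measure: Increased resorufin signal from activators or reducing compounds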
PMI act = increases human mannose-6-phosphate isomerase activity; purified human PMI, coupled resazurin fluorescence, 20 min; hits give high values; 1 = vehicle control, 0 substrate-free wells; AID 1214; P34949; actives 0.005% (n = 190,000); activation factor at 20 µM;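 active = activation factor of 2 or more at 20 µM, relative to plate controls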
Target sequence (P34949 whole entry, looked up): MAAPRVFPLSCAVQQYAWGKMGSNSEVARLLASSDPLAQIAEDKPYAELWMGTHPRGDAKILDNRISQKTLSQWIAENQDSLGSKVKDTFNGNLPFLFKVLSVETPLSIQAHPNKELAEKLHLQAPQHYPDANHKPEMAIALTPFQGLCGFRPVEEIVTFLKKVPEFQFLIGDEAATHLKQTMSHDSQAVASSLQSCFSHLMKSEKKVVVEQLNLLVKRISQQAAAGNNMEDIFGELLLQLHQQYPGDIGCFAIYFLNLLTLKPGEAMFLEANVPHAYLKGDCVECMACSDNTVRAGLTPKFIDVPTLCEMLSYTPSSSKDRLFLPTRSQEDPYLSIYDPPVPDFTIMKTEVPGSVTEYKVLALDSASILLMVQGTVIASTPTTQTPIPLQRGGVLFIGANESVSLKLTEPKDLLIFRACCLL
Diaphorase inh = counter-screen for diaphorase-based assays: diaphorase inhibitors and chemical oxidizers; actives 0.69% (n = 190,000); AID 1217; inhibition, % at 20 µM; diaphorase resazurin-to-resorufin fluorescence, NADH, 16 min; bacterial (C. kluyveri) enzyme, not human;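 active = primary screen inhibition at 20 µM above a set limit, cut at about 50% in these data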;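 also: plate controls were DMSO with full reaction for no effect and wells lacking NADH for full effect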
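Assay system – diaphorase enzyme from Clostridium kluyveri · Amount – diaphorase 0.14 U/mL (working solution) · Times – reaction incubation of 16 min at room temperature · Controls – No-NADH positive control and DMSO neutral control · Signal – resorufin fluorescence 544/590 nm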
G6PDH CS = L. mesenteroides G6PDH inhibition counter-screen; AID 1020; inhibition, % at 5 µM; actives 0.12% (n = 200,000); Purified L. mesenteroides G6PDH, diaphorase/resazurin coupled fluorescence, 45 min; in the data active = inhibition above about 50%
PMI act satM6P = activators of human phosphomannose isomerase at near-saturating mannose 6-phosphate; P34949; activation factor at 20 µM; coupled PMI enzyme assay, resazurin fluorescence, 20 min; hits give high values; 1 = untreated enzyme, 0 = substrate-free blank; actives 0.34% (n = 190,000);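 active = activation factor of 2 or more at 20 µM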
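Test system: human phosphomannose isomerase with PGI, G6PDH, diaphorase coupling enzymes; Amount: PMI at 15 ng/mL final; Reagent: Mannose-6-phosphate 1.0 mM (near-saturating) plus 0.22 mM NADP+; Timing: 20 min, room temperature; Technique: resorufin fluorescence at Ex 544/Em 590 nm; Dosing: 20 µM single dose.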
An asterisk follows results filed as active; . = not tested or not shown. An excerpt weighted towards active compounds, which were near 1.1% of everything screened.

SMILES | Diaphorase act | PMI act | Diaphorase inh | G6PDH CS | PMI act satM6P
COc1ccc(-c2nc3oc4cc(OC)ccc4c(=O)c3c(=O)n2Cc2ccco2)cc1 | 0.8 | 0.7 | 23 | -47 | 0.7
NC(=O)c1c(NC(=O)CSc2nnc(-c3ccco3)n2-c2ccccc2)sc2c1CCC2 | 0.5 | 0.8 | 53* | 9 | 0.7
CCn1ncc([N+](=O)[O-])c1C(=O)Nc1c(C)nn(Cc2ccc(F)cc2)c1C | 0.9 | 1 | 14 | 6 | 1
Cc1cc(C(=O)NCC(=O)OCC(=O)N(C(C)C)C(C)C)ccc1[N+](=O)[O-] | 0.9 | 1 | 6 | -1 | 0.9
COc1cc(OC)cc(C(=O)OCC(=O)NCc2ccc3c(c2)OCO3)c1 | 1.1 | 1 | -12 | 0 | 1.1
Cc1nnc(SCC(=O)c2ccc(C(C)C)cc2)s1 | 0.8 | 0.9 | 20 | 9 | 0.9
N#CC1=C(N)Oc2n[nH]c(-c3cccs3)c2C1c1ccsc1 (stereo unspecified) | 0.4 | 0.5 | 60* | 5 | 0.6
Cc1ccc(N2C(=O)C3C(C2=O)C(C(=O)c2ccc(Cl)cc2)N2CCCC32)cc1 (stereo unspecified) | 0.9 | 1.6 | 12 | 3 | 2*
COc1cc(NCCCCCCCN)c2ncccc2c1 | 0.8 | 0.8 | 17 | 53* | 0.5
O=c1cc(-c2ccc(O)c(O)c2)oc2cc(O)c(C3OC(CO)C(O)C(O)C3O)c(O)c12 (stereo unspecified) | 0.4 | 0.5 | 60* | 36 | 0.9
CC(=O)c1ccc(NC(=S)NCCCn2ccnc2)cc1 | 0.9 | 1 | 9 | -5 | 0.9
O=C(NNc1cccc(Cl)c1)c1cccnc1Cl | 1 | 1.7 | 3 | -3 | 2*
COc1ccc(-n2c(NC(=O)c3ccc(Br)o3)c(C#N)c3nc4ccccc4nc32)cc1 | 0.4 | 0.6 | 63* | 13 | 0.3
O=[N+]([O-])c1cc(O)c2ncccc2c1 | 0.5 | 0.8 | 52* | 43 | 0.5
CCOc1cc(C2CC(=O)N3CN(C4CCCCC4)CSC3=C2C#N)ccc1O (stereo unspecified) | 0.4 | 0.5 | 58* | -26 | 0.5
O=C(NCCO)Nc1ccc2nsnc2c1 | 0.9 | 0.9 | 15 | 2 | 0.7
Nc1c(C(=O)c2ccccc2O)cnn1-c1ccc(S(=O)(=O)N2CCOCC2)cc1[N+](=O)[O-] | 0.7 | 1 | 27 | 4 | 1
COCCCN(CC(=O)Nc1ccc(N2CCOCC2)cc1)S(=O)(=O)c1ccccc1 | 0.9 | 0.9 | 10 | 3 | 0.9
Cc1ccc(C)c(Cn2c(C)nc3c(sc(=S)n3-c3ccccc3)c2=O)c1 | 1 | 1 | -2 | 16 | 0.9
S=c1[nH]cnc2scc(-c3ccc(Br)cc3)c12 | 0.7 | 1.1 | 30 | 0 | 1.1
COc1cc2[nH]c(=S)nc(NC3CCCCCC3)c2cc1OC | 0.2 | 1 | 75* | -3 | 1
Cc1cccc(C)c1OCC(=O)Nc1ccc(N2CCOCC2)cc1 | 1 | 1 | -2 | 9 | 1
Nc1nc(SCC(=O)Nc2c(Br)cc([N+](=O)[O-])cc2Br)n[nH]1 | 0.8 | 1 | 18 | 1 | 0.9
Cc1occc1-c1nnc(SCC(=O)c2cc3ccccc3oc2=O)o1 | 0.5 | 1.1 | 51* | -1 | 1.1
COc1cc2c(=O)c(-c3ccc(O)cc3)coc2cc1OC1OC(CO)C(O)C(O)C1O (stereo unspecified) | 0.9 | 1 | 9 | 22 | 0.9
COCCN=c1scc(-c2ccccc2)n1/N=C/c1c[nH]c2ccccc12 | 0.8 | 0.7 | 20 | -16 | 0.9
Cc1ccc(NC(=S)Nc2cccc3cnccc23)cc1C | 0.6 | 1 | 39 | 56* | 1.3
c1cc2cn[nH]c2cc1NC1CCCCCC1 | 0.3 | 0.4 | 72* | 33 | 0.4
O=C(O)C1Nc2c(O)cc(Cl)c([N+](=O)[O-])c2C2C=CCC12 (stereo unspecified) | 0.3 | 1.7 | 71* | 12 | 2.2*
O=[N+]([O-])/C(=C\Nc1ccccc1Cl)S(=O)(=O)c1ccccc1 | 0.9 | 1.4 | 7 | 16 | 2.4*

Screening results as filed in PubChem BioAssay.
